Screening data as filed in PubChem BioAssay.
PRMT1 FP inh = inhibitors of human PRMT1; Q99873; recombinant PRMT1, activity-based probe fluorescence polarization; inhibition, % at 2.79 µM; hit rate 1.3% among 370,000; AID 652257;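 active = inhibition above about 21% made by adding two undisclosed values, limit read from the data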
SIAE inh = human SIAE inhibition, primary screen | Q9HAT2 | AID 1053197 | inhibition, % at 9.66 µM | hit rate 0.69% among 370,000 | SIAE FP-Rh probe binding, fluorescence polarization;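 active = inhibition above a cutoff: mean of compounds within the control limits plus 3 SD of those, cut at about 17% in these data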;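 note: 0% = plate median of compound wells and 100% = probe without SIAE protein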
ABHD4 inh = inhibitors of mouse ABHD4; purified mABHD4, FP-Rh probe fluorescence polarization; inhibition, % at 8.92 µM; hit rate 0.54% among 370,000; AID 720543;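 active = inhibition exceeding the mean over every tested compound plus 3 SD, cut at about 30% in these data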;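 note: 0% = plate median of compound wells and 100% = S159A mutant with DMSO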
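assay system = mABHD4 protein | compound dosing = single nominal dose of 8.92 µM, 0.89% DMSO final | read-out basis = percent inhibition of probe binding, normalized to plate controls | schedule = Enzyme–compound pre-incubation 45 min, then probe 60 min, both 25 °C | detection = fluorescence polarization, excitation 525 nm, emission 598 nm, BODIPY TMR filters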
HTRA1 inh = HTRA1 (human) protease inhibition; hit rate 0.5% among 340,000; inhibition, % at 5.96 µM; recombinant HTRA1, FP-rhodamine activity-based probe, fluorescence polarization; Q92743; in the data active = inhibition above about 36%;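 note: 0% = enzyme with DMSO and 100% = wells lacking enzyme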
Target sequence (Q92743 whole entry, looked up): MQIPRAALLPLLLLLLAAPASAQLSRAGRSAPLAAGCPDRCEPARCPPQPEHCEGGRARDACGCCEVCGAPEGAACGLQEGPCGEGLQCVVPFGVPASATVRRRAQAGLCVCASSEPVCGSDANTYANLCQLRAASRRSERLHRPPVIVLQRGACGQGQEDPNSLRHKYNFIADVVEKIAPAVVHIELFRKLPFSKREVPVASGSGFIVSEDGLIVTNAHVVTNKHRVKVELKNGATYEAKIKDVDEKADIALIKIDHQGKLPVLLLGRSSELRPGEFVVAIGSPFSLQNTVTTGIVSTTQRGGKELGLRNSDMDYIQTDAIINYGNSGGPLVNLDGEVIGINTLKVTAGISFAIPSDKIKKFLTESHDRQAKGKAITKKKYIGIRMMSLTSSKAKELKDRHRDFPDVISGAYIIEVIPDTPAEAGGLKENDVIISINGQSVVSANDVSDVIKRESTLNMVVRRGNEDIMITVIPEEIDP
TCR-CD3 inh = human TCR-CD3 binding inhibition; TAMRA-labeled TCR probe fluorescence, biochemical; inhibition, % at 9.4 µM; hit rate 0.37% among 360,000; AID 651800;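 note: recombinant mutant TCR 2C K166C tagged with TAMRA read by polarization; 0% = receptor in buffer alone and 100% = receptor with positive control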
HTRA1 conf = confirmation of human HTRA1 inhibitors; shares compounds with HTRA1 inh; recombinant HTRA1, FP-rhodamine activity-based probe, fluorescence polarization; hit rate 66% among 1,600; inhibition, % at 5.96 µM;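 active = mean inhibition over three repeats above a set limit taken from the earlier primary screen, cut at about 37% in these data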;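 note: 0% = HTRA1 with DMSO and 100% = wells lacking HTRA1; inhibitors block probe binding so polarization drops and inhibition rises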
BSA probe FL = BSA probe counter-screen for TCR-CD3 inhibitors; hit rate 10% among 1,200; inhibition, % at 9.4 µM; shares compounds with TCR-CD3 inh; TAMRA-labeled BSA probe fluorescence counterscreen; AID 652035; in the data active = inhibition above about 23%;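 note: 0% = buffer low control and 100% = reference high control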
TCR-CD3 conf = TCR-CD3 interaction inhibition, confirmation; shares compounds with TCR-CD3 inh; TAMRA-labeled TCR probe fluorescence binding assay; inhibition, % at 9.4 µM; hit rate 48% among 1,200; AID 652036
* = called active by the depositor; / = not tested or not shown. Shown are actives, neighbours in structure and some others; about 2.5% of the full set was active somewhere. Cut-off read from the data, not from the text of the source, unless noted: active = inhibition above about 19%; inactive = the rest.

SMILES	PRMT1 FP inh	SIAE inh	ABHD4 inh	HTRA1 inh	TCR-CD3 inh	HTRA1 conf	BSA probe FL	TCR-CD3 conf
C=CCN1[C@H](C#N)[C@@H](c2ccccc2)[C@H]1CO	-4	-1	2	/	/	/	/	/
Oc1ccc(Cl)cc1C1=Nc2ccccc2N=C(c2ccco2)C1	0	3	11	-1	-3	/	/	/
NS(=O)(=O)c1ccc(NC(=S)NC(=O)C2CCCCC2)cc1	-2	-8	-14	4	-5	/	/	/
CCOc1cccc(/C=N/NC(=S)Nc2ccccc2[N+](=O)[O-])c1O	0	7	27	54*	31*	51*	-4	15
O=[N+]([O-])c1ccc(N/N=C/c2cccc(O)c2O)cc1	10	12	21	64*	-3	46*	/	/
Cc1ccc(C(=O)Nc2nnc(CC(=O)N/N=C/c3ccc(O)c(O)c3)s2)cc1	-2	4	14	48*	34*	64*	-18	68*
COC(=O)C12C=C3CC(C4CC4)=C3C(=O)N1Cc1[nH]c3ccccc3c1C2 (stereo unspecified)	11	-1	4	/	/	/	/	/
O=C(Nc1ccc(Cl)cc1Cl)O[C@@H]1CC[C@@]23CCCN2C(=O)CCC[C@H]3C1	2	-3	1	/	/	/	/	/
CC(=O)Nc1ccc(C(=O)Nc2ccc(S(=O)(=O)N3CCOCC3)cc2)cc1	3	-2	-3	-4	-7	/	/	/
COc1cccc(/C=N\N2CCN(c3ccc(C)cc3)CC2)c1O	-1	-1	2	/	/	/	/	/
Cc1ccc(/C=C/C(=O)Nc2ccc(Oc3ccccc3)cc2)o1	16	-8	-25	-40	15	/	/	/
O=C(NNC(=O)c1cc2cc(Br)ccc2oc1=O)c1ccc(O)cc1O	3	-8	27	58*	46*	83*	-15	35*
CN1C(=O)c2cc(NC(=O)Nc3ccccc3)ccc2OC[C@H]2O[C@@H](CC(=O)Nc3cc(F)ccc3F)CC[C@@H]21	0	-3	4	/	/	/	/	/
Cc1[nH]n(-c2ccccc2)c(=O)c1N=Nc1ccccc1O	2	-6	-53	43*	28*	31	-4	20*
CCOC(=O)CC(=O)CSc1nc2c(sc(=S)n2-c2ccc(C)c(C)c2)c(=O)[nH]1	0	-2	-20	-1	0	/	/	/
C/C(=N/NC(=O)c1cc2ccccc2cc1O)C1C(=O)c2ccccc2C1=O	4	21*	49*	74*	45*	53*	1	68*
Cc1cc(NC(=O)c2ccc(NS(=O)(=O)c3ccccc3)cc2)no1	0	-3	2	/	/	/	/	/
CCCCNC(=O)c1cc(-c2ccccc2)sc1N	11	8	5	/	-2	/	/	/
C[C@]12CCC[C@H](O1)c1c(cc3c(c1O)C(=O)c1c(O)cc(O)cc1C3=O)O2	1	-18	2	37*	-2	62*	/	/
Oc1ccc(-c2csc(-c3cccnc3)n2)cc1O	7	-4	11	37*	22*	47*	-8	16
Cc1cc(O)cc(=O)n1-c1cc(F)c(F)c(F)c1	3	-1	5	/	-4	/	/	/
Cc1nnc(-c2ccccc2)c(=O)n1/N=C/c1c(O)ccc2ccccc12	-5	15	9	37*	5	35	/	/
COc1cc(OC)cc(C(=O)Oc2c(CN3CCOCC3)cc(Cl)c3cccnc23)c1	1	13	8	38*	3	3	/	/
OCc1nc2ccccc2n1CCc1ccccc1	2	-7	-1	0	23*	/	-6	-3
COc1ccc(/C=N/NC(=O)c2ccc(F)cc2)cc1CN1CCc2cc(OC)c(OC)cc2C1C (stereo unspecified)	-5	-2	-2	-14	8	/	/	/
NC(=S)NN=Cc1nccc2c(C(F)(F)C(F)(F)C(F)(F)F)cccc12	-4	3	18	68*	-1	64*	/	/
COC(=O)C1CN(C2CCCC2)CCS(=O)(=O)N1Cc1ccccc1 (stereo unspecified)	1	-3	2	/	/	/	/	/
